ChEMBL document CHEMBL1955718, “Discovery of new orally effective analgesic and anti-inflammatory hybrid furoxanyl N-acylhydrazone derivatives” (Bioorg Med Chem, 2012)
pIC50: −log10 of the molar value.

What was measured:
[1] = Cytotoxicity against human HT-29 cells expressing NF-kappaB-hrGFP assessed as highest non-cytotoxic dose for 100% cell survival after 24 hrs by MTT assay; format: cell-based; details: read-out: Activity
Method in brief: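 HT-29 cells stably carrying pNF-κB-hrGFP, seeded at 0.5 × 10^6/mL in DMEM with 10% FBS, grown 24 h at 37 °C, 5% CO2. Compounds added in DMSO (<0.5% v/v final) at 12.5–400 µM for 24 h. Viability by MTT reduction (2 h), formazan dissolved in DMSO/glycine buffer, read at 560 nm.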

HT-29 [2] = experiment: Inhibition of NF-kappaB activation expressed in human HT-29 cells assessed as inhibition of TNFalpha-stimulated IL8 release at 100 uM after 24 hrs by flow cytometric analysis relative to control; format: cell-based
Method in brief: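 Reporter HT-29-NF-κB-hrGFP cells pretreated 2 h with compound (DMSO <0.5%) at the highest concentration with 100% survival, then stimulated with TNF-α (3 ng/mL final) for 18–24 h at 37 °C. IL-8 in clarified supernatant measured by flow cytometric bead assay (500 events). Expressed as % of TNF-α/DMSO control ± SD; thalidomide as reference.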

[3] = Cytotoxicity against mouse […] cells after 48 hrs by MTT assay; format: cell-based
Method in brief: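 J774 macrophages in DMEM (4 mM L-glutamine, 10% heat-inactivated FBS) were seeded at 1 × 10^5 cells/well and grown for 48 h at 37 °C, 5% CO2. They were then exposed to compounds at 25–400 µM for 48 h. MTT (0.1 mg/mL final) was added for 3 h, formazan was dissolved in DMSO/glycine buffer pH 10.5, and absorbance was read at 560 nm to give an IC50.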

HT-29 [4] = experiment: Pro-inflammatory activity in NFkappaB-GFP transfected human HT-29 cells at 25 to 400 uM after 24 hrs by propidium iodide staining-based flow cytometric analysis; format: ADME, cell-based; details: ht-29, 24 h
Method in brief: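 Reporter HT-29-NF-κB-hrGFP cells given compound alone, without TNF-α, for 18–24 h at 37 °C after the same 2 h pre-incubation. GFP-positive live (propidium iodide-excluding) cells counted by flow cytometry; IL-8 in supernatant measured by bead-based flow cytometry.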

Rattus norvegicus = experiment: Antiinflammatory activity in albino rat assessed as inhibition of carrageenan-induced paw edema at 100 umol/kg, po administered 1 hr before carrageenan challenge measured after 3 hrs by plethysmometric analysis relative to control; format: functional
Method in brief: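 Albino rats of both sexes (150–200 g) were dosed orally as a suspension in 1% Tween 80 in saline, with vehicle controls. After 1 h, 0.1 mL 1% carrageenan or saline was injected subplantar. Paw volume was read by glass plethysmometer at 3 h. Edema = carrageenan-paw minus saline-paw volume; % inhibition vs vehicle; Student t-test.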

Glycine max = experiment: Inhibition of soybean lipoxygenase using arachidonic acid as substrate at 50 uM
Method in brief: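 Soybean 15-lipoxygenase kit assay, arachidonic acid substrate, H2O2 as lipoxygenating agent in 0.1 M Tris-HCl pH 7.4. Single-point screen at 50 µM. IC50 found by varying concentration over 10–100 µM. Quercetin at 4 µM as positive control; duplicate means; Student t-test.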

[5] = target: T1, Prostaglandin G/H synthase 1 (Ovis aries) (UniProt P05979); experiment: Inhibition of ovine COX-1 at 10 uM
T1 sequence (whole entry): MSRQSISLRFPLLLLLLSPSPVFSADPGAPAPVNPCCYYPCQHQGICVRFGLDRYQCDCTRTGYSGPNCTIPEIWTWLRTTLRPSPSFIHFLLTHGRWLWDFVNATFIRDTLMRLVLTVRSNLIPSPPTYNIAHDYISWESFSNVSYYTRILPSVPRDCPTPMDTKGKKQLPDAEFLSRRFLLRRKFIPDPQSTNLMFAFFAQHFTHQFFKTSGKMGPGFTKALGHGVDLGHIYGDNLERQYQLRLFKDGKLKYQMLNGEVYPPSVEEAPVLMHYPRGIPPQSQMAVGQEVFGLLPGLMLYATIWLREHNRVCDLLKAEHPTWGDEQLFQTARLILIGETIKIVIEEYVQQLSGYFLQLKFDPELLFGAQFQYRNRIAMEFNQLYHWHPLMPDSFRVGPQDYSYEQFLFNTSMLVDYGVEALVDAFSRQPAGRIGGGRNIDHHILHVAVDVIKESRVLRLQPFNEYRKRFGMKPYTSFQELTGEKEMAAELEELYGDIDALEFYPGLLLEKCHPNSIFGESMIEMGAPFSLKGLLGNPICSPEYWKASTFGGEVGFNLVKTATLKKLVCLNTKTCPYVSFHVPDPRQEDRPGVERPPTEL
Method in brief: (§1)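 Isolated ovine COX-1 and human recombinant COX-2 tested by ELISA-based inhibitor screening kit with compound at 10 and 50 µM. Positive control indomethacin at 0.1 µM (COX-1) or 6 µM (COX-2). Mean of duplicates; Student t-test.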

[6] = target: T1, Prostaglandin G/H synthase 1 (Ovis aries); experiment: Inhibition of ovine COX-1 at 50 uM; method in brief: as §1
[7] = target: T2, Prostaglandin G/H synthase 2 (Homo sapiens) (UniProt P35354); experiment: Inhibition of human recombinant COX-2 at 10 uM; method in brief: as §1
T2 sequence (whole entry): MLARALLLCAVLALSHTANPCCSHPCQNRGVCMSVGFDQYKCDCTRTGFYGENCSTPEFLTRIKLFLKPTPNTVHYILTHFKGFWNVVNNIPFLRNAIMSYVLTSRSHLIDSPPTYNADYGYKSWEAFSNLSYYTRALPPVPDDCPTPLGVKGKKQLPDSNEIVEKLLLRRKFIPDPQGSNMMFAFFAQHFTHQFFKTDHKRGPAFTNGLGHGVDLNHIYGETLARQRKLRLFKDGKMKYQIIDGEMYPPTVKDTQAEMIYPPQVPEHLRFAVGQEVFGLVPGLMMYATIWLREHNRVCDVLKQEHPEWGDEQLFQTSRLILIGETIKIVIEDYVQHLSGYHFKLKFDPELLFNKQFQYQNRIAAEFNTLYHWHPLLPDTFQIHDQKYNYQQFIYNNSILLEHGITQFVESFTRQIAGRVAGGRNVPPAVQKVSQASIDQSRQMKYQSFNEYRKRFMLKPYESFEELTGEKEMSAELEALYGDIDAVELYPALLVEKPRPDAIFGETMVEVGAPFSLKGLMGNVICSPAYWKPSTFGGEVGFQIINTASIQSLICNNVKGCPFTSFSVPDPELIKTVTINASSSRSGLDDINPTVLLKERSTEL

[8] = target: T2, Prostaglandin G/H synthase 2 (Homo sapiens); experiment: Inhibition of human recombinant COX-2 at 50 uM; method in brief: as §1
[9] = Induction of NO release in 0.1 M Tris-HCl and 0.1 mM DTPA at pH 7.4 measured for 20 mins in presence of cysteine; format: physicochemical; details: buffer, pH 7.4, 20 min
Method in brief: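 Electrochemical NO detection with an ISO-NOP sensor. Compounds in DMSO added to 0.1 M Tris-HCl, 0.1 mM DTPA at pH 7.4 or 8.3. Cysteine (300 or 100 µM) added and NO recorded for 20 min at 25 or 37 °C; compound:Cys ratio 1:1 at 25 °C, with 3:1 and 37 °C runs also made.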

Cc1c(C(=O)N/N=C/c2ccc(N(C)C)cc2)no[n+]1[O-] gave an MNTC at 24 h [1] of 100 µM, an inhibition (HT-29 [2]) of 98% and a pIC50 [3] of 3.89. The Activity (HT-29 [4]) was “Non-toxic”, the inhibition in vivo at 100 µmol/kg (Rattus norvegicus) was 19% and the inhibition (Glycine max) was 0%. The inhibition [5] was 22.5%, the inhibition [6] was 25.3% and the inhibition [7] was 17.8%. The inhibition [8] was 22%.
With Cc1[nH]cnc1C(=O)N/N=C/c1ccc2no[n+]([O-])c2c1 the MNTC at 24 h [1] was 50 µM, the pIC50 [3] was 4.42 and the Activity (HT-29 [4]) was “Non-toxic”. It also gave an inhibition in vivo at 100 µmol/kg (Rattus norvegicus) of 31%, an inhibition (Glycine max) of 0% and an inhibition [5] of 25.9%. For the same molecule, the inhibition [6] was 22.3%, the inhibition [7] was 19.6% and the inhibition [8] was 6.4%. The Activity [9] was 0 nM/min.
O=C(N/N=C/c1c(-c2ccccc2)no[n+]1[O-])c1ccc2c(c1)OCO2 showed an MNTC at 24 h [1] of 100 µM, an inhibition (HT-29 [2]) of 4% and a pIC50 [3] of 3.72. The Activity (HT-29 [4]) was “Non-toxic”, the inhibition in vivo at 100 µmol/kg (Rattus norvegicus) was 0% and the inhibition (Glycine max) was 0%. For the same molecule, the inhibition [5] was 27%, the inhibition [6] was 28.5% and the inhibition [7] was 13.1%. The inhibition [8] was 11.9% and the Activity [9] was 0 nM/min.
